Bioassay records from PubChem BioAssay.
T cruzi inh – T. cruzi replication inhibition; T. cruzi beta-gal in NIH3T3, luminescence, 90 h; inhibition, % (concentration not given with the values); 1.4% of 300,000 active; AID 1885;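 active = mean inhibition across valid replicates above about 55%, limit read from the data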;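 also: signal also drops with host cell toxicity which is not excluded here; 0% = plate median of DMSO wells and 100% = zero luminescence signal; higher percent means less beta-gal luminescence so fewer parasites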
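Read-out: Parasite load inhibition, % | Test system: Mouse NIH/3T3 fibroblasts infected with β-gal-expressing T. cruzi Tulahuen C4 | Amount: 5,000 cells/well | Medium: DMEM, 2% fetal bovine serum | Signal: GalScreen β-gal luminescence, detergent lysis, 60 min | Timing: 3 h attach, ≥90 h co-culture | Also added: Tulahuen C4 trypomastigotes, 5000/well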
Redox H2O2 prof – compounds producing H2O2 with reducing agent – biochemical, NIH compound library profiling, artefact control for MLSCN library redox annotation, primary screen; DTT-dependent redox cycling H2O2, phenol red/HRP absorbance; 100% = 100 µM peroxide control, 0% = buffer; activation, % at 10 µM; 0.03% of 200,000 active;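 active = activation of at least 50% relative to the plate's high and low controls in the primary single-dose screen; inactive = activation below 50%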;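 also: compound incubated with DTT at 0.8 mM final as the reducing agent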
Lipid droplet – modulators of hepatic lipid droplet formation | AID 1656 | inhibition, % at 6.5 µM | 0.4% of 240,000 active | AML12 mouse hepatocytes, oleate lipid droplets, BODIPY imaging;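 active = lipid droplet intensity inhibited by at least 50%, with more than 500 cells counted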
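material = mouse AML12 hepatocyte cell line, fixed after treatment | also added = 100 µM oleic acid challenge | doses = compound at 6.5 µM only | schedule = overnight exposure | technique = Image-based BODIPY and DAPI two-channel analysis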
L major viab – Leishmania major promastigote growth inhibition | Leishmania major promastigotes, resazurin fluorescence viability | inhibition, % at 10 µM | 9% of 200,000 active | AID 1063; in the data active = inhibition above about 50%;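 also: promastigotes grown with compound for 44 hours at 28 °C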
MPTP block – inhibitors of mitochondrial permeability transition pore | inhibition, % at 10 µM | isolated mouse mitochondria, Ca2+ swelling absorbance, 30 min | AID 602449 | 1.4% of 360,000 active;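 active = inhibition of 50% or more, scaled per plate between neutral and stimulator controls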;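 also: 0% = DMSO wells given calcium and 100% = 1 mM EGTA wells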
Active calls of the source: *; ? = inconclusive; / = no result shown. The sample as a whole holds a higher share of hits than the screen did.

SMILES	T cruzi inh	Redox H2O2 prof	Lipid droplet	L major viab	MPTP block
c1ccc(Nc2nc(N3CCOCC3)nc(N3CCOCC3)n2)cc1	23	2	31	0	-3
Cc1c(C(=O)N2CCc3ccccc3C2)oc2ccc(S(=O)(=O)N3CCCCCC3)cc12	33	3	-14	66*	0
CN(C)S(=O)(=O)c1cccc(NC(=O)CNCC2CCCCC2)c1	2	0	16	84*	0
OC(COC(c1ccccc1)c1ccccc1)CN1CCCCC1 (centres undefined)	-17	1	24	99*	0
COc1ccc(C(=O)O)cc1S(=O)(=O)NC(C)C	-7	/	2	/	0
Cc1ccccc1CN(c1ccc(C(=O)N2CCc3ccccc3C2)cc1)S(C)(=O)=O	23	3	/	70*	8
CCCCCn1c(N2CCN(Cc3ccccc3)CC2)nc2c1c(=O)[nH]c(=O)n2C	11	3	30	100*	2
CCOC(=O)Cn1c(CN2CCN(C(c3ccccc3)c3ccccc3)CC2)nc2c1c(=O)n(C)c(=O)n2C	12	-1	-9	53*	-2
COc1ccc(/C=C/C(=O)NCCc2ccc(S(N)(=O)=O)cc2)cc1	2	1	4	62*	0
NC(=O)C1CCN(CC(=O)Nc2ccccc2Sc2ccc(Cl)cc2)CC1	5	0	-2	93*	-10
O=C1c2cccc3cc([N+](=O)[O-])cc(c23)C(=O)N1CCN1CCCC1	56*	/	?	/	0
OC(CSc1ccccc1Cl)CN1CCN(c2ccc(F)cc2)CC1 (centres undefined)	21	-1	-34	91*	1
Clc1ccc(CSc2ccc(-c3ccccn3)nn2)cc1	68*	-1	4	5	3
Cc1cc(C)cc(NS(=O)(=O)c2ccc(NC(=S)Nc3ccccc3)cc2)c1	-18	0	48	82*	5
O=[N+]([O-])c1cc(/C=N/O)ccc1Oc1ccccc1Cl	0	0	0	-1	3
Cc1cccc(C(=O)N/N=C/c2cc(Br)c(Br)o2)c1	-7	0	-14	5	24
Cn1c(=O)c2cc(S(=O)(=O)Nc3ccc4c(c3)OCO4)ccc2n(C)c1=O	8	2	8	30	1
CC(C)(C)[C@@H]1COC(=O)[C@H](Cc2ccc(F)cc2)C/C=C\C[C@H](CC(=O)N(CCO)Cc2ccccc2)C(=O)N1	/	/	/	/	-2
COc1ccc(Oc2nc(-c3ccncc3)nc3ccccc23)cc1	48	/	-12	/	0
CCCCCOc1ccc(CN2CCOCC2)cc1Cl	36	-2	16	86*	-1
C[C@H](CO)N1C[C@H](C)[C@@H](CN(C)C(=O)Nc2ccccc2)Oc2ccc(NC(=O)CCC(F)(F)F)cc2C1=O	/	/	/	/	-1
CC(C)CNC(=O)c1c2c(nc3ccccc13)-c1ccccc1CC2	4	2	/	2	0
Cc1cc(NC(=O)/C=C/C(=O)N(CC(=O)NC2CCCC2)c2cccc3ccccc23)no1	-27	0	-27	96*	0
CC(Nc1ccc(Br)cn1)c1cc(Cl)ccc1O (centres undefined)	20	0	-2	92*	5
COc1ccc(CCN=C(N)Nc2nc(C)cc(C)n2)cc1	13	-1	42	95*	-3
CC(C)Cc1nnc(NC(=O)CCC(=O)NCCc2ccc(Cl)cc2)s1	-2	/	27	/	0
COc1ccccc1-c1c(C)oc2cc(OCC(=O)OCc3ccccc3)ccc2c1=O	-14	0	17	87*	3
